Assay results published in paper PMC6733178 (ACS Omega, 2019).
Values after ≈ are worked out from the molar mass of the structure shown.

Tests used:
[1] = tested on: tested Gram-positive strains (S. aureus incl. MRSA, S. epidermidis, B. subtilis); test: MIC summarised in the text over the tested Gram-positive strains; assay type: cell-based
[2] = tested on: S. epidermidis 700296 (Se); test: MIC, broth microdilution with resazurin; assay type: cell-based; conditions: Staphylococcus epidermidis, read-out: MIC Values Se
[3] = tested on: S. aureus ATCC 33592 (Sa92); test: MIC, broth microdilution with resazurin; assay type: cell-based, Staphylococcus aureus; conditions: Staphylococcus aureus, ATCC33592, read-out: MIC Values Sa92
How it was run: (§1)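 CLSI broth microdilution. Strains were grown overnight at 35 °C on TSA or TSA with 5% sheep blood. Colonies were suspended in 0.9% saline to 0.5 McFarland, then diluted 1:100 in Mueller Hinton broth (about 1 × 10^6 CFU/mL). Test compound (2 mg/mL DMSO stock) was serially diluted 1:2 from 50 µg/mL final. Resazurin was added at 8 µg/mL final, and plates were incubated 35 °C for 20–24 h and read visually. MIC is the lowest concentration without the resazurin colour change. Each plate carried untreated, DMSO and antibiotic controls.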

[4] = tested on: S. aureus ATCC 700699 (Sa99); test: MIC, broth microdilution with resazurin; assay type: cell-based, Staphylococcus aureus; conditions: for MIC: Staphylococcus aureus, ATCC700699, read-out: MIC Values Sa99
How it was run: as §1

[5] = tested on: S. aureus ATCC 33591 (Sa91); test: MIC, broth microdilution with resazurin; assay type: cell-based, Staphylococcus aureus; conditions: Staphylococcus aureus, ATCC33591, read-out: MIC Values Sa91
How it was run: as §1

[6] = tested on: S. aureus BAA-2312 (Sa12); test: MIC, broth microdilution with resazurin; assay type: cell-based, Staphylococcus aureus; conditions: Staphylococcus aureus, BAA2312, read-out: MIC Values Sa12
How it was run: as §1

[7] = tested on: S. aureus ATCC 25923 (Sa); test: MIC, broth microdilution with resazurin; assay type: cell-based, Staphylococcus aureus; conditions: Staphylococcus aureus, ATCC25923, read-out: MIC Values Sa
How it was run: as §1

[8] = tested on: A. baumannii ATCC 19606 (Type Strain, AB06); test: MIC, broth microdilution with resazurin; assay type: cell-based, Acinetobacter baumannii; conditions: Acinetobacter baumannii, ATCC19606, read-out: MIC Ab06
How it was run: as §1

[9] = tested on: A. baumannii ATCC 747 (Ab47); test: MIC, broth microdilution with resazurin; assay type: cell-based, Acinetobacter baumannii; conditions: Acinetobacter baumannii, ATCC747, read-out: MIC Ab47
How it was run: as §1

[10] = tested on: three strains of A. baumannii; test: MIC summarised in the text over the three A. baumannii strains; assay type: cell-based, Acinetobacter baumannii
How it was run: as §1

Compound	activity against the tested strains (in words) [1]	MIC [2] [µg/mL]	MIC [3] [µg/mL]	MIC [4] [µg/mL]	MIC [5] [µg/mL]	MIC [6] [µg/mL]	MIC [7] [µg/mL]	MIC [8] [µg/mL]	MIC [9] [µg/mL]	MIC value as low as ([1]; lowest MIC over the tested Gram-positive / MRSA strains) [µg/mL]	activity against A. baumannii strains (in words) [10]	MIC Values Sa99 ([4]; antibiotic-resistant strain, NA = No Activity)
4-[4-[(2-Benzyl-2-phenyl-hydrazino)methyl]-3-(4-fluorophenyl)pyrazol-1-yl]benzoic Acid [Compound 24]	failed to show any significant activity											
O=C(O)c1ccc(-n2cc(/C=N/Nc3ccc([N+](=O)[O-])cc3)c(-c3ccc(F)cc3)n2)cc1 [Compound 31, 4-[3-(4-Fluorophenyl)-4-{(E)-[2-(4-nitrophenyl)hydrazinylidene]methyl}-1H-pyrazol-1-yl]benzoic Acid]	no activity											
O=C(O)c1ccc(-n2cc(/C=N/N(Cc3ccccc3)c3ccccc3)c(-c3cccc(F)c3)n2)cc1 [Compound 6, 4-[4-[(E)-[Benzyl(phenyl)hydrazono]methyl]-3-(3-fluorophenyl)pyrazol-1-yl]benzoic Acid]		1.56 (≈ 3.18 µM)	1.56 (≈ 3.18 µM)	1.56 (≈ 3.18 µM)	1.56 (≈ 3.18 µM)	1.56 (≈ 3.18 µM)	1.56 (≈ 3.18 µM)					
N#Cc1ccc(N/N=C/c2cn(-c3ccc(C(=O)O)cc3)nc2-c2ccc(F)cc2)cc1 [Compound 30, 4-[4-[(E)-[(4-Cyanophenyl)hydrazono]methyl]-3-(4-fluorophenyl)pyrazol-1-yl]benzoic Acid]	moderate activity		12.5 (≈ 29.4 µM)	6.25 (≈ 14.7 µM)			12.5 (≈ 29.4 µM)	12.5 (≈ 29.4 µM)	12.5 (≈ 29.4 µM)			
O=C(O)c1ccc(N/N=C/c2cn(-c3ccc(C(=O)O)cc3)nc2-c2cccc(F)c2)cc1 [Compound 18, 4-[(2E)-2-[[1-(4-Carboxyphenyl)-3-(3-fluorophenyl)pyrazol-4-yl]methylene]hydrazino]benzoic Acid]	completely ceased the activity											
O=C(O)c1ccc(-n2cc(/C=N/Nc3cc(F)ccc3F)c(-c3ccc(F)cc3)n2)cc1 [Compound 28, 4-[4-[(E)-[(2,5-Difluorophenyl)hydrazono]methyl]-3-(4-fluorophenyl)pyrazol-1-yl]benzoic Acid]	moderate activity	12.5 (≈ 28.6 µM)	6.25 (≈ 14.3 µM)	6.25 (≈ 14.3 µM)	25 (≈ 57.3 µM)	12.5 (≈ 28.6 µM)	12.5 (≈ 28.6 µM)					
O=C(O)c1ccc(-n2cc(/C=N/Nc3cccc(Cl)c3F)c(-c3ccc(F)cc3)n2)cc1 [Compound 29, 4-[4-[(E)-[(3-Chloro-2-fluorophenyl)hydrazono]methyl]-3-(4-fluorophenyl)pyrazol-1-yl]benzoic Acid]		12.5 (≈ 27.6 µM)	1.56 (≈ 3.44 µM)	1.56 (≈ 3.44 µM)	12.5 (≈ 27.6 µM)	3.12 (≈ 6.9 µM)	6.25 (≈ 13.8 µM)					
O=C(O)c1ccc(-n2cc(/C=N/Nc3cccc(Cl)c3F)c(-c3cccc(F)c3)n2)cc1 [Compound 13, 4-[4-[(E)-[(3-Chloro-2-fluorophenyl)hydrazono]methyl]-3-(3-fluorophenyl)pyrazol-1-yl]benzoic Acid]		6.25 (≈ 13.8 µM)	0.78 (≈ 1.72 µM)	3.12 (≈ 6.9 µM)	6.25 (≈ 13.8 µM)	12.5 (≈ 27.6 µM)	3.12 (≈ 6.9 µM)			0.78 (≈ 1.72 µM)		
O=C(O)c1ccc(-n2cc(/C=N/Nc3ccccn3)c(-c3cccc(F)c3)n2)cc1 [Compound 20, 4-[3-(3-Fluorophenyl)-4-{(E)-[2-(pyridin-2-yl)hydrazinylidene]methyl}-1H-pyrazol-1-yl]benzoic Acid]	completely ceased the activity											
O=C(O)c1ccc(-n2cc(/C=N/Nc3ccc(Br)cc3)c(-c3cccc(F)c3)n2)cc1 [Compound 10, 4-[4-[(E)-[(4-Bromophenyl)hydrazono]methyl]-3-(3-fluorophenyl)pyrazol-1-yl]benzoic Acid]		12.5 (≈ 26.1 µM)	6.25 (≈ 13 µM)	6.25 (≈ 13 µM)	12.5 (≈ 26.1 µM)	12.5 (≈ 26.1 µM)	12.5 (≈ 26.1 µM)	3.12 (≈ 6.52 µM)	6.25 (≈ 13 µM)		moderate activity	
CN(/N=C/c1cn(-c2ccc(C(=O)O)cc2)nc1-c1cccc(F)c1)c1ccccc1 [Compound 4, 4-{3-(3-Fluorophenyl)-4-[(E)-(2-methyl-2-phenylhydrazinylidene)methyl]-1H-pyrazol-1-yl}benzoic Acid]	moderate growth inhibition	12.5 (≈ 30.2 µM)	12.5 (≈ 30.2 µM)	25 (≈ 60.3 µM)	25 (≈ 60.3 µM)	25 (≈ 60.3 µM)	12.5 (≈ 30.2 µM)					
O=C(O)c1ccc(-n2cc(/C=N/Nc3cc(F)ccc3F)c(-c3cccc(F)c3)n2)cc1 [Compound 11, 4-[4-[(E)-[(2,5-Difluorophenyl)hydrazono]methyl]-3-(3-fluorophenyl)pyrazol-1-yl]benzoic Acid]		12.5 (≈ 28.6 µM)	3.12 (≈ 7.16 µM)	6.25 (≈ 14.3 µM)	12.5 (≈ 28.6 µM)	12.5 (≈ 28.6 µM)	12.5 (≈ 28.6 µM)					
O=Cc1cn(-c2ccc(C(=O)O)cc2)nc1-c1cccc(F)c1 [3a, 4-[3-(3-Fluorophenyl)-4-formyl-pyrazol-1-yl]benzoic Acid]												did not show any activity
O=C(O)c1ccc(-n2cc(/C=N/Nc3ccc(F)cc3)c(-c3ccc(F)cc3)n2)cc1 [Compound 26, 4-[3-(4-Fluorophenyl)-4-[(E)-[(4-fluorophenyl)hydrazono]methyl]pyrazol-1-yl]benzoic Acid]	moderate activity	25 (≈ 59.8 µM)	12.5 (≈ 29.9 µM)	12.5 (≈ 29.9 µM)	25 (≈ 59.8 µM)	25 (≈ 59.8 µM)	12.5 (≈ 29.9 µM)	12.5 (≈ 29.9 µM)	> 25			
O=C(O)c1ccc(-n2cc(/C=N/Nc3c(F)c(F)c(F)c(F)c3F)c(-c3cccc(F)c3)n2)cc1 [Compound 15, 4-[3-(3-Fluorophenyl)-4-[(E)-[(2,3,4,5,6-pentafluorophenyl)hydrazono]methyl]pyrazol-1-yl]benzoic Acid]	moderate activity	25 (≈ 51 µM)	3.12 (≈ 6.37 µM)	6.25 (≈ 12.7 µM)	12.5 (≈ 25.5 µM)	12.5 (≈ 25.5 µM)	12.5 (≈ 25.5 µM)					
O=C(O)c1ccc(-n2cc(/C=N/Nc3ccc(C(F)(F)F)cc3)c(-c3cccc(F)c3)n2)cc1 [Compound 16, 4-[3-(3-Fluorophenyl)-4-[(E)-[[4-(trifluoromethyl)phenyl]hydrazono]methyl]pyrazol-1-yl]benzoic Acid]	moderate activity	12.5 (≈ 26.7 µM)	6.25 (≈ 13.3 µM)	6.25 (≈ 13.3 µM)	6.25 (≈ 13.3 µM)	12.5 (≈ 26.7 µM)	12.5 (≈ 26.7 µM)					
O=C(O)c1ccc(-n2cc(/C=N/n3cnnc3)c(-c3cccc(F)c3)n2)cc1 [Compound 19, 4-[3-(3-Fluorophenyl)-4-[(E)-1,2,4-triazol-4-yliminomethyl]pyrazol-1-yl]benzoic Acid]	completely ceased the activity											
O=C(O)c1ccc(-n2cc(/C=N/N(Cc3ccccc3)Cc3ccccc3)c(-c3ccc(F)cc3)n2)cc1 [Compound 25, 4-[4-[(E)-(Dibenzylhydrazono)methyl]-3-(4-fluorophenyl)pyrazol-1-yl]benzoic Acid]			3.12 (≈ 6.19 µM)	6.25 (≈ 12.4 µM)								
O=C(O)c1ccc(-n2cc(/C=N/Nc3c(F)c(F)cc(F)c3F)c(-c3cccc(F)c3)n2)cc1 [Compound 14, 4-[3-(3-Fluorophenyl)-4-[(E)-[(2,3,5,6-tetrafluorophenyl)hydrazono]methyl]pyrazol-1-yl]benzoic Acid]	moderate activity	25 (≈ 52.9 µM)	6.25 (≈ 13.2 µM)	6.25 (≈ 13.2 µM)	12.5 (≈ 26.5 µM)	12.5 (≈ 26.5 µM)	12.5 (≈ 26.5 µM)					
O=C(O)c1ccc(-n2cc(/C=N/Nc3cccc(Br)c3)c(-c3ccc(F)cc3)n2)cc1 [Compound 27, 4-[4-[(E)-[(3-Bromophenyl)hydrazono]methyl]-3-(4-fluorophenyl)pyrazol-1-yl]benzoic Acid]	moderate activity	25 (≈ 52.2 µM)	3.12 (≈ 6.52 µM)	6.25 (≈ 13 µM)	12.5 (≈ 26.1 µM)	12.5 (≈ 26.1 µM)	12.5 (≈ 26.1 µM)	6.25 (≈ 13 µM)	25 (≈ 52.2 µM)			
O=C(O)c1ccc(-n2cc(/C=N/Nc3cccc(Cl)c3)c(-c3cccc(F)c3)n2)cc1 [Compound 8, 4-[4-[(E)-[(3-Chlorophenyl)hydrazono]methyl]-3-(3-fluorophenyl)pyrazol-1-yl]benzoic Acid]		12.5 (≈ 28.7 µM)	6.25 (≈ 14.4 µM)	3.12 (≈ 7.19 µM)	12.5 (≈ 28.7 µM)	12.5 (≈ 28.7 µM)	6.25 (≈ 14.4 µM)	6.25 (≈ 14.4 µM)	12.5 (≈ 28.7 µM)		moderate activity	
